Xi reactivation: activators of X-chromosome reactivation in mouse fibroblasts. XiGFP mouse fibroblasts, % GFP-positive cells imaging, 3 d; cells co-treated with 5-aza-dC sensitizer; scaled so ellipticine positive control = 100%. activation, % at 7.58 µM. actives 0.055% (n = 360,000);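 active = mean normalized replicate activation at least 10% and every replicate at or above 10%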;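 also: 0% = median of on-plate neutral control wells and 100% = ellipticine 6 µM median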
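Assay system – SV40-immortalized XiGFP fibroblast cells, line 68-5-11 · Buffer or medium – DMEM supplemented with 5-aza-dC as sensitizing agent · Dosing – one concentration, pinned · Benchmarks – positive control ellipticine, 6 µM final · Times – 3 days compound exposure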
Cneo AK release: Cryptococcus neoformans lysis via adenylate kinase release; AID 651654; C. neoformans lysis, adenylate kinase release luminescence, 4 h; normalised: neutral wells 0, clomiphene wells 100; actives 0.2% (n = 360,000); lysis activity, % at 15 µM;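 active = mean lysis activity across replicates of at least 80%, whatever share of replicates individually reach that level; inactive = mean lysis activity below 80%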
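Material – Cryptococcus neoformans yeast cells · Quantity – 5 × 10^6 yeast cells/mL · Buffer or medium – YPD medium · Compound – single dose · Timing – 4 h static compound exposure, 37 °C, read 1 h post-reagent · Signal – adenylate kinase release luminescence · Read-out basis – lysis from increased AK signal · Benchmarks – Clomiphene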
DENV2 CPE rescue: DENV2-induced cell death inhibition; actives 1.7% (n = 350,000); CPE inhibition, % at 9.99 µM; DENV2-infected cells, cytopathic effect rescue, plate reader; in the data active = CPE inhibition above about 20%, passing the limit was not always enough; tested in BHK-21 cells;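 also: 0% = median of neutral control wells and 100% = median of positive control wells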
C2C12 statin: protects C2C12 myotubes from simvastatin toxicity. ATP luminescence, 48 h; scaled: DMSO 0, geranylgeraniol control 100. rescue of ATP level, % at 7.49 µM. actives 0.78% (n = 330,000). AID 602340;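 active = mean ATP rescue above about 67%, or every replicate alone reaching that limit, limit read from the data, passing the limit was not always enough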;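 also: myotubes were challenged with 10 µM simvastatin during compound exposure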
* hit, by the source's call. Most compounds without a hit are left out; they make up all but 2.1% or so of the library.

What do the screens show for `C[C@H](CO)N1C[C@H](C)[C@@H](CN(C)S(=O)(=O)c2ccccc2)OCCCC[C@H](C)Oc2ccc(N(C)C)cc2C1=O`?
Xi reactivation: 0; Cneo AK release: 0; DENV2 CPE rescue: 8; C2C12 statin: 92*

What do the screens show for `C[C@H](CO)N1C[C@H](C)[C@@H](CN(C)C(=O)Nc2ccccc2)OCCCC[C@H](C)Oc2ccc(NC(=O)Nc3ccc(C(F)(F)F)cc3)cc2C1=O`?
Xi reactivation: 0

What do the screens show for `C[C@H](CO)N1C[C@H](C)[C@@H](CN(C)C(=O)c2ccc(F)cc2)Oc2ncc(C#CC3CC3)cc2C1=O`?
Xi reactivation: 0; Cneo AK release: -4; DENV2 CPE rescue: -5; C2C12 statin: 23

Results for O=C(C[C@H]1C=C[C@H](NC(=O)Cc2ccccn2)[C@@H](CO)O1)NCCc1ccncc1 ?
Xi reactivation: 0; Cneo AK release: 15; DENV2 CPE rescue: 23*; C2C12 statin: -11

Results for COc1ccc(CNC(=O)CN(C(=O)c2csnn2)c2ccccc2F)cc1 ?
Xi reactivation: 0; Cneo AK release: 1; DENV2 CPE rescue: -2; C2C12 statin: 36

How did O=C1NC(Cc2ccc(O)cc2)c2nc3ccccc3c(=O)n2-c2ccccc21 (stereo unspecified) do in these assays?
Xi reactivation: 1; DENV2 CPE rescue: 39*

Results for O=C(CCN1CCCCC1)N[C@H]1CC[C@@H](CCNS(=O)(=O)c2ccc(F)cc2)O[C@H]1CO ?
Xi reactivation: 0; Cneo AK release: 3; DENV2 CPE rescue: 25*; C2C12 statin: -5

How did Cc1ccccc1CN1CCCOCCS1(=O)=O do in these assays?
Xi reactivation: 0; Cneo AK release: 1; DENV2 CPE rescue: 9; C2C12 statin: 5

What do the screens show for `C[C@@H]1CN([C@@H](C)CO)C(=O)c2c(c3ccccc3n2C)-c2ccccc2CO[C@H]1CN(C)C(=O)Nc1cccc(Cl)c1Cl`?
Xi reactivation: 0; DENV2 CPE rescue: 40*

What do the screens show for `COc1ccc(C(=O)c2ccc3oc(-c4ccc(OC)cc4)c(C#CCCO)c3c2)cc1`?
Xi reactivation: 0; Cneo AK release: 0; DENV2 CPE rescue: 79*; C2C12 statin: -66

Results for COc1ccc(NC(=O)N(C)C[C@@H]2Oc3ccc(NS(C)(=O)=O)cc3CC(=O)N([C@H](C)CO)C[C@@H]2C)cc1 ?
Xi reactivation: 0; Cneo AK release: -1; DENV2 CPE rescue: 34*; C2C12 statin: 4

Results for Cc1ccc(CNC(=O)CSc2ccc(-c3cccs3)nn2)cc1 ?
Xi reactivation: 0; Cneo AK release: 17; DENV2 CPE rescue: 20*

How did CC(C)(C)c1ccc(OCCNCc2ccccc2)cc1 do in these assays?
Xi reactivation: 0; Cneo AK release: -10; DENV2 CPE rescue: -5; C2C12 statin: -11

What do the screens show for `COc1ccc(NC(=O)N(C)C[C@H]2OCCCC[C@@H](C)Oc3ccc(NC(=O)c4ccncc4)cc3C(=O)N([C@@H](C)CO)C[C@@H]2C)cc1`?
Xi reactivation: 0; Cneo AK release: -6; DENV2 CPE rescue: 9

How did Cc1cc(=S)[nH]c2c(C)cccc12 do in these assays?
Cneo AK release: 1; C2C12 statin: 74*

What do the screens show for `Cc1ccc(S(=O)(=O)Nc2ccc3c(c2)C(=O)N([C@H](C)CO)C[C@H](C)[C@H](CN(C)S(=O)(=O)c2c(C)noc2C)OCCCC[C@@H](C)O3)cc1`?
Xi reactivation: 0; Cneo AK release: -1; DENV2 CPE rescue: -7

Results for C[C@H](CO)N1C[C@H](C)[C@@H](CN(C)C(=O)c2ccc(F)cc2)Oc2ncc(-c3ccc(F)cc3)cc2C1=O ?
Xi reactivation: -1; Cneo AK release: 8; DENV2 CPE rescue: 48*; C2C12 statin: 2

How did O=C(C[C@@H]1C[C@H]2c3cc(NC(=O)C4CCC4)ccc3O[C@H]2[C@H](CO)O1)NCCN1CCCCC1 do in these assays?
Xi reactivation: 0; Cneo AK release: 3; DENV2 CPE rescue: 26*; C2C12 statin: 3

How did C/C=C/c1ccc([C@H]2[C@@H](CO)N3C(=O)CN(S(=O)(=O)c4cccc(F)c4)C[C@H]23)cc1 do in these assays?
Xi reactivation: 0; DENV2 CPE rescue: 4

What do the screens show for `CC(=O)Nc1ccc2c(c1)C(=O)N(C)[C@H]1CC[C@@H](CC(=O)NCCCN3CCOCC3)O[C@H]1CO2`?
Xi reactivation: 0; Cneo AK release: -1; C2C12 statin: -18
